The record followed here is ChEMBL document CHEMBL4387777, “Bis(benzoyl) phosphate inactivators of beta-lactamase C from Mtb” (Bioorg Med Chem Lett, 2019).

Molecules are shown by their SMILES.

A short description of data set [1]: Stability of the compound in pH 7.4 PIPES buffer assessed as compound hydrolysis at 5 to 10 mg by 31p-NMR analysis. It counts as physicochemical.
Data set [2] has as its system Mycobacterium tuberculosis. Kind of data set: Time-dependent inhibition of Mycobacterium tuberculosis BlaC expressed in Escherichia coli assessed as inactivation rate constant using nitrocefin as substrate.
In data set [3] the test system is Mycobacterium tuberculosis. Kind of data set: Inhibition of Mycobacterium tuberculosis BlaC expressed in Escherichia coli at 100 uM using nitrocefin as substrate measured at 2 mins interval for 10 mins relative to control. In a few lines:
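Purified BlaC was screened against each compound at a single concentration of 100 µM, and percent inhibition was read. Each % inhibition value comes from n ≥ 4 determinations and is reported with its standard deviation.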

Turning to `N#Cc1ccc(C(=O)OP(=O)(O)OC(=O)c2ccc(C#N)cc2)cc1`, in data set [1], the Stability result was “Unstable”.
In general, inhibition refers to the relative decrease from the control value, in per cent. A lower inhibition goes with a response near the control. As to `O=C(OP(=O)(O)OC(=O)c1ccc(F)cc1)c1ccc(F)cc1`, the K in data set [2] was 0.45 min⁻¹. The Stability entry in data set [1] is “Stable”. In addition, in data set [3], the inhibition was 84.3%.
For `Cc1ccc(C(=O)OP(=O)(O)OC(=O)c2ccc(C)cc2)cc1`, in data set [1], the Stability result is listed as “Stable”. This molecule displayed an inhibition in data set [3] of 41.2%.
For the molecule `O=C(OP(=O)(O)OC(=O)c1ccccc1)c1ccccc1`, the K in data set [2] stood at 0.324 min⁻¹. In data set [1], the Stability entry is “Stable”. In addition, in data set [3], the inhibition worked out at 52.3%.
On to `O=C(OP(=O)(O)OC(=O)c1ccc(-c2ccccc2)cc1)c1ccc(-c2ccccc2)cc1`, for which the Stability result in data set [1] is “Stable”. In addition, the inhibition in data set [3] worked out at 0%.
The matching figures for `O=C(OP(=O)(O)OC(=O)c1ccc(Cl)c(Cl)c1)c1ccc(Cl)c(Cl)c1`: “Stable” and 20.2%.
Take `COc1ccc(C(=O)OP(=O)(O)OC(=O)c2ccc(OC)cc2)cc1`: the K in data set [2] was found to be 0.212 min⁻¹. Besides, the Stability entry in data set [1] is recorded as “Stable”. Besides, in data set [3], the inhibition turned out to be 65.5%.
For the molecule `O=C(OP(=O)(O)OC(=O)c1ccc(C(F)(F)F)cc1)c1ccc(C(F)(F)F)cc1`, the Stability entry in data set [1] is on record as “Stable”. For the same molecule, the inhibition in data set [3] is 42.5%.
For `O=C(OP(=O)(O)OC(=O)c1ccc(Cl)cc1)c1ccc(Cl)cc1`, in that order: “Stable” and 24.8%.
Consider `O=C(OP(=O)(O)OC(=O)c1ccc([N+](=O)[O-])cc1)c1ccc([N+](=O)[O-])cc1`, for which, in data set [1], the Stability result was “Unstable”.
